One assay relates to A549. The assay can be described thus: Cytotoxicity against human A549 cells assessed as reduction in cell viability after 72 hrs by MTT assay. Format: functional, cell-based. The conditions noted are these: A549, 72 h. On the technique in general: Tetrazolium assays rely on reduction of a dye to a coloured formazan, in cell work by metabolically active cells.
A short description of assay [1]: Cytotoxicity against human PC3 cells assessed as reduction in cell viability after 72 hrs by MTT assay. Format: functional, cell-based. The settings on record: PC-3, 72 h. The essentials:
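Cells grown in MEM with 10% FBS. About 4×10³ cells per well, seeded and held 24 h at 37 °C in 5% CO₂. Compounds added at the indicated final concentrations for 72 h. MTT then given for 4 h at 37 °C and formazan dissolved in DMSO. Absorbance read at 492 nm with 630 nm as reference.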

A further assay concerns MCF7. Kind of assay: Cytotoxicity against human MCF7 cells assessed as reduction in cell viability after 72 hrs by MTT assay. The conditions noted are these: MCF7, 72 h. In kind it is functional, cell-based.
Assay [2] concerns the target Serine/threonine-protein kinase mTOR (Homo sapiens, UniProt P42345). The assay can be described thus: Inhibition of mTOR (unknown origin) using ULight-4E-BP1 peptide substrate incubated for 1 hr by TR-FRET assay. Background: In TR-FRET formats the signal depends on donor and acceptor labels being close together.
Assay [3] concerns the target Phosphatidylinositol 4,5-bisphosphate 3-kinase catalytic subunit alpha isoform (Homo sapiens, UniProt P42336). The assay can be described thus: Inhibition of PI3Kalpha (unknown origin) using phosphatidylinositol as substrate incubated for 60 mins by Kinase-Glo luminescent kinase assay. For orientation: Kinase-Glo measures the ATP left after a reaction by luminescence.

In assay [4] the target is Hepatocyte growth factor receptor (Homo sapiens, UniProt P08581).

IC50 data for 22 compounds are collected here from ChEMBL document CHEMBL3792291, “Design, synthesis, biological evaluation and docking studies of novel 2-substituted-4-morpholino-7,8-dihydro-5H-thiopyrano[4,3-d]pyrimidine derivatives as dual PI3Kα/mTOR inhibitors” (Eur J Med Chem, 2016).

Some results are limits rather than exact numbers.

Chain of Hepatocyte growth factor receptor (P08581 whole entry): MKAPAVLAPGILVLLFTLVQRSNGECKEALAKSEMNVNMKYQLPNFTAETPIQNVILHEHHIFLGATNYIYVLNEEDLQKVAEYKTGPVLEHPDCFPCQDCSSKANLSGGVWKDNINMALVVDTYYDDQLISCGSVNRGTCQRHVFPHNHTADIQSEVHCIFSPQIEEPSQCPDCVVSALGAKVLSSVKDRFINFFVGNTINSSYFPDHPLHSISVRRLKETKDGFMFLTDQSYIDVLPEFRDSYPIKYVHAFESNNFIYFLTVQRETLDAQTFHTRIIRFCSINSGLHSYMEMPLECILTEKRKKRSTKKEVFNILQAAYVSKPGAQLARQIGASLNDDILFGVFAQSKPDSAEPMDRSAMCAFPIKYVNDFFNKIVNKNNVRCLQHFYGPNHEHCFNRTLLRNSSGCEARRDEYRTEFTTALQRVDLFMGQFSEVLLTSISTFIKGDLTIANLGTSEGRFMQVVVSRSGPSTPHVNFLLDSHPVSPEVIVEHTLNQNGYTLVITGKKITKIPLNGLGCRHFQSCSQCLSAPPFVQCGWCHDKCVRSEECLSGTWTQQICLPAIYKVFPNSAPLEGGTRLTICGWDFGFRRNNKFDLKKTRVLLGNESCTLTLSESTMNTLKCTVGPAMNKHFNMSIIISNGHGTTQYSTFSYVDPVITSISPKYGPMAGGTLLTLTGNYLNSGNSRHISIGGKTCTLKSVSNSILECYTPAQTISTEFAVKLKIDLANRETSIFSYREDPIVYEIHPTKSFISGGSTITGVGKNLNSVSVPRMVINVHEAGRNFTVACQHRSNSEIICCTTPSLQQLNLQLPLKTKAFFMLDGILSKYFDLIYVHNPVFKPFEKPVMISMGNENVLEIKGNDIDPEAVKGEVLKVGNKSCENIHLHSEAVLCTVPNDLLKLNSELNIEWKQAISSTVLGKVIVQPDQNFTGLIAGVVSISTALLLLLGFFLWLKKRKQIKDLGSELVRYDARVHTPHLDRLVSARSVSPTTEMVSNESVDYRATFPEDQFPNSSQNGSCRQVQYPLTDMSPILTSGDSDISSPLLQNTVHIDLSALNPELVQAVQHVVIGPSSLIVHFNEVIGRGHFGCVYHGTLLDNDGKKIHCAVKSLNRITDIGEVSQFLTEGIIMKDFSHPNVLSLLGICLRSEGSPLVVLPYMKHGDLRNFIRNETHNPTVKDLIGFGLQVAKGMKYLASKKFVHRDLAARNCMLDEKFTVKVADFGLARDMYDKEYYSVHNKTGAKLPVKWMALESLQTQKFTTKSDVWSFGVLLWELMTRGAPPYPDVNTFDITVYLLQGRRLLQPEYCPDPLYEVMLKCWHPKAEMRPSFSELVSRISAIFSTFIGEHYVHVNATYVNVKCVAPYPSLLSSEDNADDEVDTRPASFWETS
Chain of Phosphatidylinositol 4,5-bisphosphate 3-kinase catalytic subunit alpha isoform (P42336 whole entry, canonical isoform): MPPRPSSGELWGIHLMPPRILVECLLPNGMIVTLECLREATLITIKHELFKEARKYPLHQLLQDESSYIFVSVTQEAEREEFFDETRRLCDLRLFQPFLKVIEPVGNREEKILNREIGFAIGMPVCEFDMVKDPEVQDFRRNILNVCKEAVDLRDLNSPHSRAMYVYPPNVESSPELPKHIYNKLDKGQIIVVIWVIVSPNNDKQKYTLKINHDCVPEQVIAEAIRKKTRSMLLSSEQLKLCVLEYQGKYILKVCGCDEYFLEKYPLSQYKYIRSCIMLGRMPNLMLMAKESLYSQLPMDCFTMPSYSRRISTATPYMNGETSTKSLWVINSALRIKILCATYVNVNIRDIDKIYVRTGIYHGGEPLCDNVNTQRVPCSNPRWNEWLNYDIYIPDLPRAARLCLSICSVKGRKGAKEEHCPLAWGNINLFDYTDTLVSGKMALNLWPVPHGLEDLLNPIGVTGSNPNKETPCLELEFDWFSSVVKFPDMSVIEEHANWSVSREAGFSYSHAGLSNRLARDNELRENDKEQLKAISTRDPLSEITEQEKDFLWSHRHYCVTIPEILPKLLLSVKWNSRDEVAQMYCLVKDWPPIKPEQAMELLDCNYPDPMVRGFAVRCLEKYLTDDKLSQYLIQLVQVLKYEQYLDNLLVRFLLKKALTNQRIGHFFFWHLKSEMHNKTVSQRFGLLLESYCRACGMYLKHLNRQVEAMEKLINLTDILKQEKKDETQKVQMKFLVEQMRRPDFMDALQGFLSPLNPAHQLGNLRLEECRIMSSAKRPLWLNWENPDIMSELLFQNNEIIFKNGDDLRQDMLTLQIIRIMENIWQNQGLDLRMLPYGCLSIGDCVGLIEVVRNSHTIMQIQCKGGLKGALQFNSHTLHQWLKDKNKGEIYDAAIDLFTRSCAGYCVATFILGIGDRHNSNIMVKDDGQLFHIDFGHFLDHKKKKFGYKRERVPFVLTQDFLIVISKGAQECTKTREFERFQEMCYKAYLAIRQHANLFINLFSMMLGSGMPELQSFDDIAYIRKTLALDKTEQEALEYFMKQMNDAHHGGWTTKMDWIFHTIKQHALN

As usually defined, the IC50 is the point on the concentration scale where inhibition reaches its midpoint. For `O=C(Nc1ccc(-c2nc3c(c(N4CCOCC4)n2)CSCC3)cc1)NS(=O)(=O)c1ccc(Cl)cc1`, the 50% inhibitory concentration (IC50) (with A549; in assay [1]; with MCF7) was above 50 µM throughout.
Regarding `O=C(Nc1ccc(-c2nc3c(c(N4CCOCC4)n2)CS(=O)(=O)CC3)cc1)NS(=O)(=O)c1ccc(Cl)cc1`, the half-inhibitory concentration (IC50) (in the assay on A549; in assay [1]; with MCF7) was above 50 µM each time.
Take `O=C(Nc1ccccc1)N1CCN(c2nc3c(c(N4CCOCC4)n2)CSCC3)CC1`: the IC50 (in the assay on A549; in assay [1]; with MCF7) was above 50 µM in each case.
Take `O=C(Nc1ccc(-c2nc3c(c(N4CCOCC4)n2)CSCC3)cn1)NS(=O)(=O)c1cccs1`: the IC50 in the assay on A549 was 46.9 µM; in assay [1], above 50 µM; with MCF7, above 50 µM.
For the compound `O=C(Nc1ccc(Cl)c(C(F)(F)F)c1)N1CCN(c2nc3c(c(N4CCOCC4)n2)CS(=O)(=O)CC3)CC1`, the IC50 with A549 was 6.13 µM; in assay [1], 28.7 µM; in the assay on MCF7 it was 5.94 µM; in assay [2], 9.43 µM; in assay [3], 4.23 µM; in assay [4], above 10 µM.
On to `O=C(Nc1ccc(Br)cc1)N1CCN(c2nc3c(c(N4CCOCC4)n2)CS(=O)(=O)CC3)CC1`, for which the values for the 50% inhibitory concentration (IC50) (with A549; in assay [1]; in the assay on MCF7) were 19 µM, above 50 µM and 45.6 µM, respectively.
Regarding `O=C(Nc1ccccc1)Nc1ccc(-c2nc3c(c(N4CCOCC4)n2)CSCC3)cn1`, the IC50 with A549 was 1.27 µM; in assay [1], above 50 µM; in the assay with MCF7, 46.6 µM.
In the case of `O=C(Nc1ccc(F)c(Cl)c1)Nc1ccc(-c2nc3c(c(N4CCOCC4)n2)CSCC3)cn1`, the 50% inhibitory concentration (IC50) with A549 was 6.07 µM; in assay [1], 20.5 µM; with MCF7, 11.5 µM; in assay [2], 0.86 µM; in assay [3], 0.69 µM; in assay [4], above 10 µM.
In the case of `O=C(Nc1ccc(Br)cc1)N1CCN(c2nc3c(c(N4CCOCC4)n2)CSCC3)CC1`, the 50% inhibitory concentration (IC50) in the assay on A549 is 39.9 µM; in assay [1], above 50 µM; in the assay with MCF7, 4.68 µM.
As to `O=C(Nc1ccc(F)c(Cl)c1)Nc1ccc(-c2nc3c(c(N4CCOCC4)n2)CS(=O)(=O)CC3)cn1`, the 50% inhibitory concentration (IC50) with A549 is 0.52 µM; in assay [1], 1.41 µM; with MCF7, 4.82 µM; in assay [2], 0.94 µM; in assay [3], 6.72 µM; in assay [4], above 10 µM.
With `O=C(Nc1ccc(Cl)c(C(F)(F)F)c1)N1CCN(c2nc3c(c(N4CCOCC4)n2)CSCC3)CC1`, the IC50 with A549 is 3.83 µM; in assay [1], 26.7 µM; with MCF7, 5.8 µM; in assay [2], 6.26 µM; in assay [3], above 10 µM; in assay [4] it was above 10 µM.
As for `O=C(Nc1ccc(-c2nc3c(c(N4CCOCC4)n2)CSCC3)cn1)NS(=O)(=O)c1ccc(F)cc1`, the 50% inhibitory concentration (IC50) in the assay on A549 is 36.2 µM; in assay [1], above 50 µM; with MCF7, above 50 µM.
Consider `O=C(Nc1ccc(Cl)c(C(F)(F)F)c1)Nc1ccc(-c2nc3c(c(N4CCOCC4)n2)CS(=O)(=O)CC3)cn1`, for which the half-inhibitory concentration (IC50) with A549 was above 50 µM; in assay [1], 32.2 µM; with MCF7, 4.67 µM.
For `O=C(Nc1ccc(-c2nc3c(c(N4CCOCC4)n2)CS(=O)(=O)CC3)cc1)NS(=O)(=O)c1ccc(F)cc1` the same measures were above 50 µM, above 50 µM and above 50 µM.
For `O=C(Nc1ccc(-c2nc3c(c(N4CCOCC4)n2)CS(=O)(=O)CC3)cn1)NS(=O)(=O)c1ccc(Cl)cc1` the same measures were above 50 µM, above 50 µM and above 50 µM.
For `O=C(Nc1ccc(-c2nc3c(c(N4CCOCC4)n2)CSCC3)cc1)NS(=O)(=O)c1ccc(F)cc1` the same measures were above 50 µM, above 50 µM and above 50 µM.
For `O=C(Nc1ccc(-c2nc3c(c(N4CCOCC4)n2)CSCC3)cn1)NS(=O)(=O)c1ccc(Cl)cc1`, the IC50 (in the assay with A549; in assay [1]; in the assay with MCF7) was above 50 µM in each case.
Take `O=C(Nc1ccc(-c2nc3c(c(N4CCOCC4)n2)CS(=O)(=O)CC3)cn1)NS(=O)(=O)c1ccc(F)cc1F`: the values for the IC50 (in the assay with A549; in assay [1]; with MCF7) were 22.7 µM, above 50 µM and 19.7 µM, respectively.
Consider `O=C(Nc1ccccc1)N1CCN(c2nc3c(c(N4CCOCC4)n2)CS(=O)(=O)CC3)CC1`, for which the IC50 (with A549; in assay [1]; with MCF7) was above 50 µM each time.
Turning to `Cc1ccc(S(=O)(=O)NC(=O)Nc2ccc(-c3nc4c(c(N5CCOCC5)n3)CS(=O)(=O)CC4)cn2)cc1`, the values for the IC50 (in the assay on A549; in assay [1]; in the assay on MCF7) were 42.5 µM, above 50 µM and above 50 µM, respectively.
With `CS(=O)(=O)N1CCN(Cc2cc3nc(-c4cccc5[nH]ncc45)nc(N4CCOCC4)c3s2)CC1` [PICTILISIB], the IC50 in the assay on A549 is 1.2 µM; in assay [1], 0.8 µM.
Turning to `CNC(=O)c1cc(Oc2ccc(NC(=O)Nc3ccc(Cl)c(C(F)(F)F)c3)cc2)ccn1` [SORAFENIB], in assay [1], the half-inhibitory concentration (IC50) turned out to be 8.08 µM.
